INS promoter act = activators of insulin promoter-driven GFP, primary screen, imaging, TRM-6 cells (human fetal islet line), eGFP reporter, cell count; plate-scaled: unstimulated 0, stimulated control 100; activation, % at 2 µM; 0.81% of 130,000 active;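 active = activation at 2 µM above a set limit, confirmed on inspection of the cell images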;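 note: share of cells whose green reporter signal exceeds an intensity cutoff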
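test system = TRM-6 insulin promoter–eGFP reporter cells | benchmarks = stimulated versus unstimulated wells as plate controls | read-out basis = percent cells above green-intensity threshold, converted to percent activation versus plate controls | detection = fixed-cell fluorescence microscopy, eGFP plus Hoechst | incubation = tamoxifen pre-incubation 15 h overnight, then compound exposure 48 h at 37 °C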
* hit, by the source's call; [ ] = remark or other dose. This excerpt belongs to a sample that is enriched for hits.

SMILES	INS promoter act
O=C(CN1CCOCC1)N1CCN(S(=O)(=O)c2ccccc2)C1c1ccccc1 (centres undefined)	-3
Cc1cc2n(c(=O)c1C#N)CCCN2c1ccccc1	306
CC(=O)Oc1ccc2c(C)cc(=O)oc2c1C(=O)c1ccccc1	0
O=C1C=CC(O)(c2cc(=O)c3c(O)cc(O)cc3o2)C=C1	224
CCOc1ccc(NS(=O)(=O)c2ccc(OC)c(NC(=O)c3ccc4c(c3)OCCO4)c2)cc1	0
Cc1ccccc1NC(=S)N(CCN1CCOCC1)Cc1ccccc1F	-7
CCn1c(Cc2ccc(OC)cc2)nnc1SCC(=O)Nc1cccc(C(=O)OC)c1	443*
S=c1[nH]nc(CSc2nc3ccccc3s2)n1C1CCCCC1	0
O=C(CSCc1ccc(F)cc1)NCc1ccco1	4
CCCCOC(=O)c1ccc(NC(=S)NC(=O)c2c(Br)c(C)nn2C)cc1	9
C=CCn1c(C(CC(C)C)CC(C)O)n[nH]c1=S (centres undefined)	-100
COc1ccccc1/C=C/C(=O)N1CCC(c2ccccc2)C1 (centres undefined)	3
O=C(Nc1ccc(F)c(F)c1)c1ccco1	-7
CCOC(=O)N1CCC(=NNc2ccnc3cc(Cl)ccc23)CC1	558*
COc1ccc(-c2[nH]n(-c3ccc([N+](=O)[O-])cc3)c(=O)c2C=NCc2ccccc2)cc1	0
Cc1ccc(CN2CCN(/N=C/C=C/c3ccccc3[N+](=O)[O-])CC2)cc1	-73
CCOC(=O)c1c(NC(=S)Nc2ccccc2)sc2c1CCN(CCc1ccccc1)C2	233*
CCc1ccc(N2C(=O)CC(N3CCC(C(=O)OC)CC3)C2=O)cc1 (centres undefined)	543*
O=C(NCCCn1ccnc1)C(=O)Nc1ccccc1	127
Cn1c(-c2cccs2)[n+](C)c2ccccc21	9
O=C(NCC1CCCO1)c1onc(CSc2ccc(F)c(F)c2)c1C(=O)O (centres undefined)	3
O=C(CCCCCCCC(=O)NCC1CCCO1)NCC1CCCO1 (centres undefined)	-3
COC(=O)CCCC(=O)NC(C)c1cnn(-c2ccccc2C)c1C (centres undefined)	0
Cc1ccc(S(=O)(=O)Nc2ccc(N(C)C)cc2)cc1	0
COc1ccc(N(CC(=O)NCCSCc2c(F)cccc2Cl)S(C)(=O)=O)cc1OC	7
SMILES	INS promoter act
CCC(=O)N1CCc2cc(S(=O)(=O)NC(Cc3ccccc3)C(=O)NC3CCCCC3)ccc21 (centres undefined)	317*
O=C(NCC1CCCO1)C1c2ccccc2C(=O)N1C1CCCCCCC1 (centres undefined)	0
Cc1ccc(CNS(=O)(=O)NCc2ccccc2)cc1	-8
Cc1ccccc1C(=O)Oc1cc(N)n(S(=O)(=O)c2ccccc2)n1	-3
COc1ccc(NS(=O)(=O)c2ccc(SC)cc2)cc1	0
CC[n+]1c(/C=C/Nc2ccccc2)oc2ccccc21	138*
O=C(O)/C=C/C(=O)Nc1ccc(NC(=O)c2ccccc2)c(Cl)c1	8
Clc1ccccc1N=C1NN=C(c2cccs2)CS1	-7
O=C(CSc1nnc(-c2cccnc2)n1Cc1ccco1)NCc1ccc2c(c1)OCO2	285*
CCOC(=O)c1c(NC(=O)Cc2cccs2)sc(C(=O)NC2CCCCC2)c1C	153*
Cc1ccc(S(=O)(=O)NC(c2ccccc2)C(C)C(=O)n2nc(C)cc2C)cc1 (centres undefined)	117*
O=C(Nc1cc(S(=O)(=O)N2CCCCC2)ccc1Cl)c1ccccc1NS(=O)(=O)c1ccc(F)cc1	525*
CSC(=NC#N)N1CCN(c2cccc(Cl)c2)CC1	0
C=CCC(C=C)[N+]1(CC(=O)OC)CCCCC1 (centres undefined)	0
Cc1ccc(NC(=O)Cn2nc(-c3ccccc3Cl)ccc2=O)c(Br)c1	0
COC(=O)c1[nH]c2ccc(C)cc2c1NC(=O)CN1CCCc2ccccc21	166
O=C(CN1C(=O)c2cccc3cccc1c23)N1CCN(Cc2ccc3c(c2)OCO3)CC1	500*
Cc1cc(C)c(NC(=O)Cc2ccc(-n3cccc3)cc2)c(C)c1	3
CCOC(=O)c1cc2sccc2n1CC(=O)N1CCCc2ccccc21	9
COc1ccc(CNC(=O)COC(=O)CCc2c[nH]c3ccccc23)cc1	0
CC(C)NS(=O)(=O)c1ccc2c(c1)NCC2	-8
O=C(CCc1ccc(Oc2cc([N+](=O)[O-])cc([N+](=O)[O-])c2)cc1)NC1CCCC1	3
COC(=O)c1nnn(CC(=O)Nc2cccc(Cl)c2C)c1C(=O)OC	3
S=C(NC1CCCC1)N1CCN(c2ccc(Cl)cc2)CC1	-9
COc1ccc(C2NC(=S)NC(O)(C(F)(F)F)C2C(=O)c2cccs2)cc1 (centres undefined)	-9
SMILES	INS promoter act
COc1ccc(NC(=O)CC2SC(=N)N(c3ccccc3)C2=O)c(OC)c1 (centres undefined)	118
COc1ccc(C)cc1NC(=O)c1nnn(Cc2cccc(C(F)(F)F)c2)c1N	-7
N/C(=N\c1nc2c(c(=O)[nH]1)CCC2)Nc1cccc2ccccc12	4
Cc1ccc(S(=O)(=O)c2c(C)cc(C)nc2Cl)cc1	3
COc1cccc(-n2c(Cn3nc(C(F)(F)F)cc3C)n[nH]c2=S)c1	-5
CCOC(=O)CNC1CC(=O)N(c2cccc(Cl)c2)C1=O (centres undefined)	5
Cc1ccc(O)c(C(=O)/C=C/c2ccc3c(c2)OCCO3)c1	-7
Cn1c(=O)c(-c2ccccc2)nc2ccccc21	328
CCN(CC)c1ccc(NC(=O)/C=C\c2ccccc2Cl)cc1	0
Cc1ccc(-c2n[nH]c(=S)n2-c2ccccc2)cc1	485*
CC(C)(C)NC(=O)C(OC(=O)c1cccs1)c1ccc(C#N)cc1 (centres undefined)	-3
Cc1ccc(C(=O)NNC(=O)CSc2nnc(-c3ccccc3)n2Cc2ccccc2)cc1	-7
CCn1c(Cc2ccccc2)nnc1SCC(=O)Nc1ccc2c(c1)OCCO2	6
O=C(Nc1nccs1)c1cccc(NC(=O)c2ccco2)c1	-93
O=[N+]([O-])c1cc(C(F)(F)F)ccc1N1CCN(S(=O)(=O)c2ccc3ccccc3c2)CC1	-6
CN(Cc1cnn(C)c1)C(=O)C1CCCCC1C(=O)O (centres undefined)	272
CN(CCc1cnn(C)c1)Cc1cn[nH]c1-c1ccc(-c2ccccc2)cc1	-9
COc1cc(/C=C2\S/C(=N/S(=O)(=O)c3ccc(C)cc3)NC2=O)c([N+](=O)[O-])cc1OC	453*
Cc1cccc(C(=O)NCc2nnc3c4ccccc4c(-c4ccccc4)nn23)c1	-2
COc1ccc(CCc2nc(C)ccc2O)cc1	-89
CCOC(=O)c1ccccc1NC(=O)c1ccc(N(C)S(C)(=O)=O)cc1	388
COc1ccc(OC)c(C2C3CN(C(C)C)CC=C3C(C#N)=C(N)C2(C#N)C#N)c1 (centres undefined)	479*
C/C(N)=C(/C#N)C(=O)CSc1nc2ccccc2n1CC(C)C	0
CSc1nsc(NC(=O)Cc2ccccc2)n1	103*
Cc1c(NC(=O)c2n[nH]c(=O)c3ccccc23)c(=O)n(-c2ccccc2)n1C	-4
COCCN1C(=O)/C(=C/c2ccc(N3CCCC3)cc2C)SC1=S	456*[fluoresces]
COc1ccc(/C=C2/C(=O)N=C3SCCN32)cc1	3
COc1ccc(N(CC(=O)O)S(C)(=O)=O)cc1OC	189
Cc1ccccc1CS(=O)(=O)c1nnc([C@H](Cc2ccccc2)NC(=O)OC(C)(C)C)o1	-78

Compound activity: PubChem, Columbia University Molecular Screening Center
